Laboratory results taken from ChEMBL document CHEMBL2046427, “Nonhematotoxic naphthalene diimide modified by polyamine: synthesis and biological evaluation” (J Med Chem, 2012).
Activity calls are given as the source filed them. No cut-off for these calls is given here.

What was measured:
HepG2 [1] = assay: Cytotoxicity against human HepG2 cells after 48 hrs by MTT assay; assay type: functional, cell-based; conditions: HepG2, 48 h
How it was run: (§1)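 MTT conversion assay at 37 °C, 5% CO₂. […] Inhibition relative to untreated cells as 100%; IC50 by linear regression, mean of three independent experiments.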

MDA-MB-231 = assay: Cytotoxicity against human MDA-MB-231 cells after 48 hrs by MTT assay; assay type: functional, cell-based; conditions: MDA-MB-231, 48 h; how it was run: as §1
K562 = assay: Cytotoxicity against human K562 cells after 48 hrs by MTT assay; assay type: functional, cell-based; conditions: K562, 48 h; how it was run: as §1
HepG2 [2] = assay: Cytotoxicity against human HepG2 cells assessed as cell nuclear shrinkage at 1 to 30 uM after 48 hrs by Hoechst 33342-based fluorescence-based high-content screening assay; assay type: functional
How it was run: (§2)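 HepG2 seeded 5 × 10³/well; after 12 h treated at 1, 5, 10, 15 and 30 μM for 48 h. Multiparameter cytotoxicity kit staining imaged by high-content screening: Hoechst 33342 for nuclear morphology, permeability dye (green nuclei) for membrane integrity, mitochondrial potential dye, and a weak-base dye for lysosomal mass/pH.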

HCT-116 = assay: Cytotoxicity against human HCT116 cells after 48 hrs by MTT assay; assay type: functional, cell-based; conditions: HCT-116, 48 h; how it was run: as §1
HepG2 [3] = assay: Cytotoxicity against human HepG2 cells assessed as acruement in lysosomal mass/pH at 1 to 30 uM after 48 hrs by fluorescence-based high-content screening assay; assay type: functional, cell-based; how it was run: as §2
HepG2 [4] = assay: Cytotoxicity against human HepG2 cells assessed as decrease in mitochondrial membrane potential at 1 to 30 uM after 48 hrs by fluorescence-based high-content screening assay; assay type: functional, cell-based; how it was run: as §2
HepG2 [5] = assay: Cytotoxicity against human HepG2 cells assessed as mitochondrial permeability augmentation at 1 to 30 uM after 48 hrs by fluorescence-based high-content screening assay; assay type: functional, cell-based; how it was run: as §2

SMILES | IC50 (HepG2 [1]) [µM] | IC50 (MDA-MB-231) [µM] | IC50 (K562) [µM] | Activity (HepG2 [2]) | IC50 (HCT-116) [µM] | Activity (HepG2 [3]) | Activity (HepG2 [4]) | Activity (HepG2 [5])
NCCCCNCCCCNCCCCN1C(=O)c2ccc3c4c(ccc(c24)C1=O)C(=O)N(CCCCNCCCCNCCCCN)C3=O | > 50 | > 50 | 28 | – | – | – | – | –
NCCCCNCCCCNCCCCN1C(=O)c2ccc(-c3ccc4c(c3)C(=O)N(CCCCNCCCCNCCCCN)C4=O)cc2C1=O | > 50 | > 50 | – | inactive | > 50 | inactive | inactive | inactive
NCCCCNCCCCNCCCCN1C(=O)c2cccc3c(-c4ccccc4)ccc(c23)C1=O | 32.1 | 19.1 | 14.2 | – | – | – | – | –
NCCCNCCCNCCCN1C(=O)c2ccc(-c3ccc4c(c3)C(=O)N(CCCNCCCNCCCN)C4=O)cc2C1=O | > 50 | > 50 | – | – | > 50 | – | – | –
NCCCNCCCNCCCN1C(=O)c2ccc3c4c(ccc(c24)C1=O)C(=O)N(CCCNCCCNCCCN)C3=O | 48.5 | 18 | 21.2 | – | – | – | – | –
NCCCNCCCNCCCN1C(=O)c2cccc3c(-c4ccccc4)ccc(c23)C1=O | 15.6 | 14.6 | 14.4 | – | – | – | – | –
NCCCCNCCCCN1C(=O)c2cccc3c(-c4ccccc4)ccc(c23)C1=O | 17.1 | 19.2 | 14.4 | – | – | – | – | –
